# ChEMBL document CHEMBL5346963, “Innovative Strategy toward Mutant CFTR Rescue in Cystic Fibrosis: Design and Synthesis of Thiadiazole Inhibitors of the E3 Ligase RNF5” (J Med Chem, 2023)
# pEC50: −log10 of the molar value. Active and inactive are the calls of the source. Unless noted, no cut-off for these calls is given here.
# Columns and labels:
# [1] = target: E3 ubiquitin-protein ligase RNF5 (Homo sapiens) (UniProt Q99942); test: Binding affinity to recombinant human RNF5 (1 to 117 residues) expressed in Escherichia coli BL21(DE3) at 50 uM by Microscale thermophoresis analysis
# Chain of E3 ubiquitin-protein ligase RNF5 (Homo sapiens) (Q99942 whole entry, the tested form may be a part): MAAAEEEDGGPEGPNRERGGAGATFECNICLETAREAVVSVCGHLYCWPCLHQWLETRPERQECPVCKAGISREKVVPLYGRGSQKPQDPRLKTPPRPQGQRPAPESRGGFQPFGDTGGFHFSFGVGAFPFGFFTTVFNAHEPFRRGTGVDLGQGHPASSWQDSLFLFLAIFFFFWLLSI
# Summary of the method: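 Human RNF5 aa 1–117 was expressed GST-tagged in E. coli BL21(DE3) with 0.2 mM IPTG for 5 h at 37 °C. It was purified on glutathione resin, TEV-cleaved, and RED-NHS labelled (5 nM). Binding check was run in PBS with 0.05% Tween-20, 0.1% PEG-8000 and 1 μM ZnCl2, ± 1 mM DTT, at ≤5% DMSO. Medium MST power, 20% excitation.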
# [2] = Aggregation property of the compound in PBS buffer at pH 7.5 by 1D 1H-NMR analysis; type: physicochemical
# Summary of the method: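 Solubility by 1H 1D NMR and aggregation by WaterLOGSY at 298 K in PBS pH 7.5 with 1 μM ZnCl2, 1 mM DTT, 10% D2O, 1% DMSO-d6. Theoretical concentrations 20, 50 and 100 μM, with 200 μM 4-trifluoromethyl benzoic acid as internal reference. WaterLOGSY: mixing time 1.7 s, relaxation delay 2 s, 256 scans.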
# CFBE41o- [3] = test: Induction of autophagy in human CFBE41o- cells harbouring CFTR F508del mutant assessed as increase in number of autophagic vacuoles at 2 uM incubated for 3 hrs by confocal microscopy based analysis; type: functional, cell-based
# Summary of the method: (§1)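 CFBE41o– F508del/HS-YFP cells (50,000/well) were treated 24 h with compound (5 μM), VX-809 (1 μM) or DMSO. SAR405 (2 μM) and torin1 (20 nM) were added near the end of incubation. Cells were then loaded with 50 μM MDC in PBS for 10 min at 37 °C, washed, and imaged. MDC spot number was normalized to control. n = 3; ANOVA with Dunnett test.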
# CFBE41o- [4] = test: Antiproliferative activity against human CFBE41o- cells harbouring CFTR F508del mutant/HS-YFP at 5 uM incubated for 48 hrs; type: toxicity, cell-based
# Summary of the method: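 Cells plated at 5000/well and treated after 6 h with compound (5 μM) or DMSO. Cell-covered area was followed by the YFP signal over 48 h on a high-content imager. Means ± SEM, n = 6. Three independent experiments; ANOVA with Dunnett test.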
# [5] = system: Cystic fibrosis transmembrane conductance regulator (Homo sapiens), P13569 [F508del]; test: Corrector activity at CFTR F508del mutant in human CFBE41o- cells assessed as decrease in accumulation of ubiquitylated CFTR at 3 uM incubated for 24 hrs in presence of VX-661 by Western blot analysis; type: cell-based
# Chain of Cystic fibrosis transmembrane conductance regulator (Homo sapiens), P13569 [F508del] (P13569 as listed by the source): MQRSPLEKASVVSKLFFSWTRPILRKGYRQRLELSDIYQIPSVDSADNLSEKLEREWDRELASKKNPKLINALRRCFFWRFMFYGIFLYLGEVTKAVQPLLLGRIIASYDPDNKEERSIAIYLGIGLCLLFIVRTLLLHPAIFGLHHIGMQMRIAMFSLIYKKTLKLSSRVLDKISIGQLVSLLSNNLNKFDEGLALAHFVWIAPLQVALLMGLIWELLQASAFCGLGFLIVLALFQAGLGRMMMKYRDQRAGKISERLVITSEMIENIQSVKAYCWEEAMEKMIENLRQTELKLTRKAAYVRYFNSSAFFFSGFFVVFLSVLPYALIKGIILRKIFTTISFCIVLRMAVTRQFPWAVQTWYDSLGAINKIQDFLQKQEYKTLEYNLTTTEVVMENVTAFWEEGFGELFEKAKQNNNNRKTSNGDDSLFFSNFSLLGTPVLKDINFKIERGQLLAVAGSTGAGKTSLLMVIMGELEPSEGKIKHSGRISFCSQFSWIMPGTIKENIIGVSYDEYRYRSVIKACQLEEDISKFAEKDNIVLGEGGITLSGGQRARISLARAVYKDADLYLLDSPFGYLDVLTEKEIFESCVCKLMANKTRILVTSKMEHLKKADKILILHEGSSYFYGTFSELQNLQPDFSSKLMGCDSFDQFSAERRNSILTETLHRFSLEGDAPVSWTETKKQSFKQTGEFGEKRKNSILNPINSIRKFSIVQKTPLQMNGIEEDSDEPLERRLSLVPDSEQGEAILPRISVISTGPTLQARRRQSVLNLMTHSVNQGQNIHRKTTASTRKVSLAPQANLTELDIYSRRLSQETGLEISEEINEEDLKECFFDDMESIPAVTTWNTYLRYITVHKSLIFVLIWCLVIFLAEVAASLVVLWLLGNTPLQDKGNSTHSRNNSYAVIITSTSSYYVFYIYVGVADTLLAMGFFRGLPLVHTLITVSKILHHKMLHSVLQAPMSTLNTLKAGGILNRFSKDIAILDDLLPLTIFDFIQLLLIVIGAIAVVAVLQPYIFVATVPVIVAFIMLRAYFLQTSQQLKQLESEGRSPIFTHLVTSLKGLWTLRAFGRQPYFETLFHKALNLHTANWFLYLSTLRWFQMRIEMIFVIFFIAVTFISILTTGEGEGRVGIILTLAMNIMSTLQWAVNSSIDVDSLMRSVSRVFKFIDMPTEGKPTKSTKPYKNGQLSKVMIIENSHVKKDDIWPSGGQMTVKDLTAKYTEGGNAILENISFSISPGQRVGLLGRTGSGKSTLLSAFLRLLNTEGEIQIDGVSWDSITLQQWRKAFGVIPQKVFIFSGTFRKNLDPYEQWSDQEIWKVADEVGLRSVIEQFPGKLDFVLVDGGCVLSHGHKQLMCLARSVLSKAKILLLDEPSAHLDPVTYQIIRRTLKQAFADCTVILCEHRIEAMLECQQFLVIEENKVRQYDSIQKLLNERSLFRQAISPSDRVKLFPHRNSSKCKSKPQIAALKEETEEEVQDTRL
# Summary of the method: (§2)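 Confluent CFBE41o– F508del cells were treated 24 h, with MG-132 (10 μM) or DMSO in the last 4 h. Lysate (600 μg protein) was immunoprecipitated with rabbit anti-CFTR (2 μg, 1 h RT) and protein A/G beads, then eluted reducing. Samples ran on 4–15% gradient SDS-PAGE and were western blotted. Bands were read by chemiluminescence, with densitometry of ubiquitylated CFTR.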
# [6] = system: Cystic fibrosis transmembrane conductance regulator (Homo sapiens), P13569 [F508del]; test: Corrector activity at CFTR F508del mutant in human CFBE41o- cells assessed as rescue of CFTR mutant at 3 uM incubated for 24 hrs in presence of VX-661 by Western blot analysis; type: cell-based
# [7] = target: T1, Cystic fibrosis transmembrane conductance regulator (Homo sapiens, UniProt P13569, F508DEL); test: Corrector activity at CFTR F508del mutant in human CFBE41o- cells incubated for 25 mins by microplate reader based analysis; type: cell-based
# T1 sequence (P13569 as listed by the source): as above
# Summary of the method: (§3)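 CFBE41o– cells stably expressing F508del-CFTR and HS-YFP were treated 24 h after seeding; DMSO and VX-809 (1 μM) served as controls. Cells were stimulated 25 min with forskolin (20 μM) plus VX-770 (1 μM). YFP was read for 2 s before and 12 s after iodide injection. Initial slope came from an exponential fit of the final 11 s. Three independent experiments.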
# CFBE41o- [8] = test: Induction of autophagy in human CFBE41o- cells harbouring CFTR F508del mutant assessed as increase in number of autophagic vacuoles at 5 uM incubated for 24 hrs by confocal microscopy based analysis; type: functional, cell-based; summary of the method: as §1
# [9] = system: Cystic fibrosis transmembrane conductance regulator (Homo sapiens), P13569 [F508del]; test: Corrector activity at CFTR F508del mutant in human CFBE41o- cells assessed as increase in CFTR mutant activity at 5 uM in presence of VX-809 incubated for 24 hrs; type: cell-based; summary of the method: as §3
# [10] = system: Cystic fibrosis transmembrane conductance regulator (Homo sapiens), P13569 [F508del]; test: Corrector activity at CFTR F508del mutant in human CFBE41o- cells assessed as increase in CFTR mutant activity at 5 uM in presence of VX-445 incubated for 24 hrs; type: cell-based; summary of the method: as §3
# CFBE41o- [11] = test: Induction of apoptosis in human CFBE41o- cells assessed as increase in apoptosis at 1 uM incubated for 24 hrs by Hoechst 33342 and propidium iodide staining based analysis; type: toxicity, cell-based
# Summary of the method: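 Cells were plated at 10,000/well and treated after 6 h with compound (5, 20, 100 μM), VX-809 (1 μM), MG132 (50 μM) or DMSO for 24 h. Hoechst 33342 counted total nuclei and propidium iodide counted apoptotic nuclei, by high-content imaging. Means ± SEM; ANOVA with Dunnett test.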
# [12] = system: Cystic fibrosis transmembrane conductance regulator (Homo sapiens), P13569 [F508del]; test: Corrector activity at CFTR F508del mutant in human CFBE41o- cells assessed as decrease in accumulation of ubiquitylated CFTR at 5 uM incubated for 24 hrs in presence of VX-661/VX-445 by Western blot analysis; type: cell-based; summary of the method: as §2
# [13] = target: T1, Cystic fibrosis transmembrane conductance regulator; test: Corrector activity at CFTR F508del mutant in human CFBE41o- cells coexpressing HS-YFP incubated for 25 mins by microplate reader based analysis; type: cell-based; summary of the method: as §3
# [14] = system: Cystic fibrosis transmembrane conductance regulator (Homo sapiens), P13569 [F508del]; test: Corrector activity at CFTR F508del mutant in human CFBE41o- cells assessed as rescue of CFTR mutant at 5 uM incubated for 24 hrs in presence of VX661/VX-445 by Western blot analysis; type: cell-based
# [15] = system: Cystic fibrosis transmembrane conductance regulator (Homo sapiens), P13569 [F508del]; test: Corrector activity at CFTR F508del mutant in human CFBE41o- cells transfected with RNF5 siRNA assessed as increase in CFTR mutant activity at 5 uM incubated for 24 hrs in presence of VX-661/VX-445; type: cell-based
# Summary of the method: (§4)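 CFBE41o– F508del/HS-YFP cells were reverse-transfected with 50 nM (final) NT or RNF5 siRNA using lipofectamine 2000. Medium was changed next day, then compounds were given for 24 h at 37 °C. Readout was the YFP iodide-influx assay after forskolin (20 μM) plus VX-770 (1 μM) stimulation.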
# [16] = system: Cystic fibrosis transmembrane conductance regulator (Homo sapiens), P13569 [F508del]; test: Corrector activity at CFTR F508del mutant in human CFBE41o- cells transfected with NT siRNA assessed as increase in CFTR mutant activity at 5 uM incubated for 24 hrs in presence of VX-661/VX-445; type: cell-based; summary of the method: as §4
# [17] = system: Cystic fibrosis transmembrane conductance regulator (Homo sapiens), P13569 [F508del]; test: Corrector activity at CFTR F508del mutant in human CFBE41o- cells transfected with NT siRNA assessed as increase in CFTR mutant activity at 5 uM incubated for 24 hrs; type: cell-based; summary of the method: as §4
# [18] = system: Cystic fibrosis transmembrane conductance regulator (Homo sapiens), P13569 [F508del]; test: Corrector activity at CFTR F508del mutant in human CFBE41o- cells assessed as appearance of CFTR mutant forms at 5 uM incubated for 24 hrs in presence of MG-132 by Western blot analysis; type: cell-based; summary of the method: as §2
# [19] = system: Cystic fibrosis transmembrane conductance regulator (Homo sapiens), P13569 [F508del]; test: Corrector activity at CFTR F508del mutant in human CFBE41o- cells transfected with RNF5 siRNA assessed as increase in CFTR mutant activity at 5 uM incubated for 24 hrs; type: cell-based; summary of the method: as §4
# [20] = system: Cystic fibrosis transmembrane conductance regulator (Homo sapiens), P13569 [F508del]; test: Corrector activity at CFTR F508del mutant in human CFBE41o- cells assessed as increase in CFTR mutant activity at 5 uM in presence of VX-661/VX-445 incubated for 24 hrs; type: cell-based; summary of the method: as §3
# [21] = system: Cystic fibrosis transmembrane conductance regulator (Homo sapiens), P13569 [F508del]; test: Corrector activity at CFTR F508del mutant in human CFBE41o- cells assessed as decrease in accumulation of ubiquitylated CFTR at 10 uM incubated for 4 hrs in presence of MG-132 by Western blot analysis; type: cell-based; summary of the method: as §2
# [22] = system: Cystic fibrosis transmembrane conductance regulator (Homo sapiens), P13569 [F508del]; test: Corrector activity at CFTR F508del mutant in human CFBE41o- cells assessed as appearance of CFTR mutant forms at 10 uM incubated for 4 hrs by Western blot analysis; type: cell-based
# [23] = system: Cystic fibrosis transmembrane conductance regulator (Homo sapiens), P13569 [F508del]; test: Corrector activity at CFTR F508del mutant in human CFBE41o- cells assessed as rescue of CFTR mutant at 10 uM incubated for 24 hrs in presence of VX-445 by Western blot analysis; type: cell-based
# [24] = system: Cystic fibrosis transmembrane conductance regulator (Homo sapiens), P13569 [F508del]; test: Corrector activity at CFTR F508del mutant in human CFBE41o- cells assessed as decrease in accumulation of ubiquitylated CFTR at 10 uM incubated for 24 hrs in presence of VX-445 by Western blot analysis; type: cell-based; summary of the method: as §2
smiles,measurement,setting,value
Cc1ns/c(=N\C(=N\c2ccccc2)c2ccccc2)n1Cc1ccc(C(=O)O)cc1,Activity,[1],Active
same,Activity,[2],Not Active
C[C@@H]1COCCN1c1cc(=O)n2c(n1)N(Cc1cncc(Cl)c1)[C@H](C(F)(F)F)CC2,Activity,CFBE41o- [3],inactive
Cc1ns/c(=N\C(=N\c2ccccc2)c2ccccc2)n1Cc1cccc(N(C)C)c1,Activity,CFBE41o- [4],Non-Toxic
Cc1nn(C)cc1S(=O)(=O)NC(=O)c1ccc(-n2ccc(OCC(C)(C)C(F)(F)F)n2)nc1N1C[C@@H](C)CC1(C)C,Activity,[5],Active
same,Activity,[6],Active
Cc1ns/c(=N\C(=N\c2ccccc2)c2ccccc2)n1Cc1ccccc1,pEC50,[7],5.59
same,Activity,CFBE41o- [8],Active
same,Activity,CFBE41o- [4],Non-Toxic
same,Activity,[9],Active
same,Activity,[2],Not Active
same,Activity,[10],Active
Cc1ccc(NC(=O)C2(c3ccc4c(c3)OC(F)(F)O4)CC2)nc1-c1cccc(C(=O)O)c1 [LUMACAFTOR],Activity,CFBE41o- [11],Toxic
same,Activity,CFBE41o- [4],Non-Toxic
COc1cccc(Cn2c(C)ns/c2=N\C(=N\c2ccccc2)c2ccccc2)c1,Activity,[12],Active
same,Activity,CFBE41o- [8],Active
same,pEC50,[13],5.92
same,Activity,CFBE41o- [4],Non-Toxic
same,Activity,[14],Active
same,Activity,[15],inactive
same,Activity,[16],Active
same,Activity,[9],Active
same,Activity,[17],Active
same,Activity,[18],inactive
same,Activity,[2],Not Active
same,Activity,[10],Active
same,Activity,[19],inactive
same,Activity,[20],Active
Cc1ns/c(=N\C(=N\c2ccncc2)c2ccccc2)n1Cc1ccccc1,Activity,[2],Not Active
CC(C)C[C@@H](C=O)NC(=O)[C@H](CC(C)C)NC(=O)[C@H](CC(C)C)NC(=O)OCc1ccccc1,Activity,[21],inactive
same,Activity,[22],Active
CC(C)(CO)c1cc2cc(NC(=O)C3(c4ccc5c(c4)OC(F)(F)O5)CC3)c(F)cc2n1C[C@@H](O)CO,Activity,[23],Active
same,Activity,[24],Active
CCOc1cccc(Cn2c(C)ns/c2=N\C(=N\c2ccccc2)c2ccccc2)c1,Activity,CFBE41o- [4],Non-Toxic
CNc1cccc(Cn2c(C)ns/c2=N\C(=N\c2ccccc2)c2ccccc2)c1,Activity,CFBE41o- [8],Active
same,Activity,CFBE41o- [4],Non-Toxic
Cc1ns/c(=N\C(=N\c2ccccc2)c2ccccc2)n1Cc1cccc(Cl)c1,Activity,CFBE41o- [4],Non-Toxic
Cc1ccccc1Cn1c(C)ns/c1=N\C(=N\c1ccccc1)c1ccccc1,Activity,CFBE41o- [4],Non-Toxic
